What was measured:
[1] = Cytotoxicity against human THP1 cells by MTT assay; assay type: cell-based; conditions: THP-1 cells
Procedure, shortened: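 THP-1 cells differentiated to macrophages with PMA, viability read by colorimetric MTT. CC50 and NOAEL are the arithmetic mean of at least two independent determinations, each run in triplicate.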

[2] = biological target: CYP3A4 (Homo sapiens, UniProt P08684); experiment: Inhibition of human CYP3A4 expressed in baculovirus-infected insect cells at 10 uM using Luciferin-PFBE as substrate in presence of NADPH by P450-Glo luminescence assay relative to control; assay type: ADME; conditions: probe Luciferin-PFBE
Chain of CYP3A4 (P08684 whole entry): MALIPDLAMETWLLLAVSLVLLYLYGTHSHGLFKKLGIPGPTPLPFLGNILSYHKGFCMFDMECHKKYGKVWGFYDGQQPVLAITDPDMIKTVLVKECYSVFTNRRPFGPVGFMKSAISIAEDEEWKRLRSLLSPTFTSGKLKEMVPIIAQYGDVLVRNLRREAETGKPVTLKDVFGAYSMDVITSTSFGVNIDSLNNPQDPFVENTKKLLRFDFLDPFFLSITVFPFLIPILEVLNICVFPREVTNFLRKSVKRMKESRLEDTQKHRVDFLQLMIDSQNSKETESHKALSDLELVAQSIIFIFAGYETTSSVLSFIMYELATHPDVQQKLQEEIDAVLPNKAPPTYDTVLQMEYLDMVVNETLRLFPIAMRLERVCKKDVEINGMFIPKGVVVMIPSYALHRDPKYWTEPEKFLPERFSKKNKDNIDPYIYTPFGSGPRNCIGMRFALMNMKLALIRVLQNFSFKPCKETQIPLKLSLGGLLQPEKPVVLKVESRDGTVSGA

[3] = tested on: Trypanosoma cruzi; experiment: Anti-parasitic activity against Trypanosoma cruzi Y promastigotes infected in HG39 cells at 10 uM by qPCR analysis relative to control; assay type: functional, cell-based; conditions: in the assay text read “trypomastigotes” for “promastigotes”
Procedure, shortened: (§1)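 Confluent HG39 cells (3 x 10^6 per well) infected at a 1:1 ratio with blood-derived T. cruzi Y strain trypomastigotes. Growth inhibition was read as parasite gDNA by TaqMan probe-based quantitative real-time PCR.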

[4] = Selectivity index, ratio of CC50 for human THP1 cells to EC50 for anti-parasitic activity against bloodstream form of Trypanosoma brucei brucei Lister 427; assay type: toxicity; conditions: THP-1 cells, read-out: Ratio CC50/EC50
Procedure, shortened: (§2)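 SI = CC50 in PMA-differentiated THP-1 macrophages (MTT) divided by the antiparasitic EC50.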

[5] = biological target: hERG (KCNH2) (Homo sapiens, UniProt Q12809); experiment: Inhibition of human ERG at 10 uM by Tracer Red dye based fluorescence polarization assay relative to control; conditions: probe Tracer Red dye
Chain of hERG (KCNH2) (Q12809 whole entry): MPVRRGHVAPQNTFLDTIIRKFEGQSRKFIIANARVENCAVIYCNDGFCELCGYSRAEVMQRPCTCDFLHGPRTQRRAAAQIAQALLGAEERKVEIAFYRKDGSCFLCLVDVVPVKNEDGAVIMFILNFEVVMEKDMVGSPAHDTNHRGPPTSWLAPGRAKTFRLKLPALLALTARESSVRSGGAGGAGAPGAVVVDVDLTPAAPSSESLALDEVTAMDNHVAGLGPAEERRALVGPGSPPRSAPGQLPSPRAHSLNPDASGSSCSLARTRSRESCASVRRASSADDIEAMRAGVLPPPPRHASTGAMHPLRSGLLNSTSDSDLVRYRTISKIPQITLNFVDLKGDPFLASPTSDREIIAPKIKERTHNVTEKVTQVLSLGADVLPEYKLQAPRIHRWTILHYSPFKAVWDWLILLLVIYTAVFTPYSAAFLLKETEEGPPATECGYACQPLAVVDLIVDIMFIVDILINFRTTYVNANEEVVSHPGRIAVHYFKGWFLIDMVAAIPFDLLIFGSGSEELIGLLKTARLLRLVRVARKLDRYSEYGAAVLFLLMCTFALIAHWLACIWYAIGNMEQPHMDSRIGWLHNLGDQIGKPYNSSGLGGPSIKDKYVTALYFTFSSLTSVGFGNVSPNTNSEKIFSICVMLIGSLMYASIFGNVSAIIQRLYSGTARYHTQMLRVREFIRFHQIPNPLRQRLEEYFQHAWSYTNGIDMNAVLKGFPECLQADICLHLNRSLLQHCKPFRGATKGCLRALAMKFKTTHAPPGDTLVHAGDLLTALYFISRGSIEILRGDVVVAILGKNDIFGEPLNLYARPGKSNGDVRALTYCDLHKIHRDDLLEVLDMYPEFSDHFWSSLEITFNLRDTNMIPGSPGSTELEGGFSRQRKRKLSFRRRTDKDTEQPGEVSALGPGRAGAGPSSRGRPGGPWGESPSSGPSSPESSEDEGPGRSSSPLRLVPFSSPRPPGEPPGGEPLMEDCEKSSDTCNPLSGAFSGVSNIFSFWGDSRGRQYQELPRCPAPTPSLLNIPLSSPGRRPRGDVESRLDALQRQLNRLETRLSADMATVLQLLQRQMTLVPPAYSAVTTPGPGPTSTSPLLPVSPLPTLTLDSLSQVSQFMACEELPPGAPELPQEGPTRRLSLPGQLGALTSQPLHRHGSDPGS

[6] = tested on: Leishmania infantum; experiment: Anti-parasitic activity against Leishmania infantum amastigotes infected in human THP1 cells at 50 uM after 5 days by Giemsa staining based assay relative to control; assay type: functional, cell-based; conditions: THP-1, 120 h
Procedure, shortened: (§3)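 Intracellular L. infantum amastigotes in host cells, imaged by high-content automated imaging. Host cell number, infected cells and parasites per infected cell were counted. Infection Ratio = infected cells / total cells.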

[7] = biological target: Aurora kinase B (Homo sapiens, UniProt Q96GD4); experiment: Inhibition of N-terminal-GST-tagged recombinant full length human Aurora B expressed in baculovirus infected Sf9 cells at 10 uM using native Swine Myelin Basic Protein as substrate measured after 60 mins by ADP-Glo assay relative to control; conditions: probe native Swine Myelin Basic Protein
Chain of Aurora kinase B (Q96GD4 whole entry): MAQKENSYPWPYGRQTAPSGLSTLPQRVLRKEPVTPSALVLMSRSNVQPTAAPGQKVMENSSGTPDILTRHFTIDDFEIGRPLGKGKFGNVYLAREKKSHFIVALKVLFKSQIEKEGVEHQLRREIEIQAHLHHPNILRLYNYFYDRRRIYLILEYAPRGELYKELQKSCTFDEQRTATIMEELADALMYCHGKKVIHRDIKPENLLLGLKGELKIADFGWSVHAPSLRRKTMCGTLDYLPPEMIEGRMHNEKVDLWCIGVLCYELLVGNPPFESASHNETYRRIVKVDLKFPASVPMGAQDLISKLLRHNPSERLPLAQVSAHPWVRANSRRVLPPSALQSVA
Procedure, shortened: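 Aurora B kinase activity measured by ADP-Glo, which detects ADP formed through a coupled luciferase luminescence read-out.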

[8] = biological target: CYP2C9 (Homo sapiens, UniProt P11712); experiment: Inhibition of human CYP2C9 expressed in baculovirus-infected insect cells at 10 uM using Luciferin-H as substrate in presence of NADPH by P450-Glo luminescence assay relative to control; conditions: probe Luciferin-H
Chain of CYP2C9 (P11712 whole entry): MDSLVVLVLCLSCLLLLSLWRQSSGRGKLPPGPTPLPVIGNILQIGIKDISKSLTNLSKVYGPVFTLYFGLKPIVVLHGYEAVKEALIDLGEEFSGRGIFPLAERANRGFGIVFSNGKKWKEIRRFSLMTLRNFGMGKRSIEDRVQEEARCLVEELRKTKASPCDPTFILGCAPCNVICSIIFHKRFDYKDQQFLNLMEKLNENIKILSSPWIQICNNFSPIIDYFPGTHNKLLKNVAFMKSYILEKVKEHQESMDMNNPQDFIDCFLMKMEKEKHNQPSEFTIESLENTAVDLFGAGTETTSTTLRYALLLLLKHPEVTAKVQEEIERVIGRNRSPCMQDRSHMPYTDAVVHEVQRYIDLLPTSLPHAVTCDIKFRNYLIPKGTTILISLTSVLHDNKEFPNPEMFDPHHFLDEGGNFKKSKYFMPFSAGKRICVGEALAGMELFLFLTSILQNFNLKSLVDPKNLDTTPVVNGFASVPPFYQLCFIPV

[9] = tested on: Trypanosoma brucei brucei; experiment: Anti-parasitic activity against bloodstream form of Trypanosoma brucei brucei Lister 427 after 72 hrs by resazurin-based assay; assay type: functional; conditions: Lister 427, 72 h
Procedure, shortened: (§4)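 Bloodstream-form T. brucei, modified resazurin-based viability assay. EC50 is the arithmetic mean of at least two independent determinations, each run in triplicate.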

[10] = Cytotoxicity against human A549 cells assessed as cell growth at 10 uM by Cell titer-Glo assay relative to control; assay type: cell-based; conditions: read-out: Activity
Procedure, shortened: (§5)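 A549 and WI-38 cells grown in DMEM with 10% v/v FCS, streptomycin 100 µg/ml and penicillin G 100 U/ml. Cell number read as cellular ATP by CellTiter-Glo luminescence. Growth 60–100% scored non-cytotoxic, 0–60% cytostatic, below 0 cytotoxic.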

[11] = tested on: Trypanosoma cruzi; experiment: Anti-parasitic activity against Trypanosoma cruzi Y promastigotes infected in HG39 cells by qPCR analysis; assay type: functional, cell-based; conditions: in the assay text read “trypomastigotes” for “promastigotes”; procedure, shortened: as §1
[12] = tested on: Trypanosoma brucei brucei; experiment: Anti-parasitic activity against bloodstream form of Trypanosoma brucei brucei Lister 427 at 10 uM after 72 hrs by resazurin-based assay relative to control; assay type: functional; conditions: Lister 427, 72 h; procedure, shortened: as §4
[13] = biological target: CYP2D6 (Homo sapiens, UniProt P10635); experiment: Inhibition of human CYP2D6 expressed in baculovirus-infected insect cells at 10 uM using Luciferin-ME EGE as substrate in presence of NADPH by P450-Glo luminescence assay relative to control; assay type: ADME; conditions: probe Luciferin-ME EGE
Chain of CYP2D6 (P10635 whole entry): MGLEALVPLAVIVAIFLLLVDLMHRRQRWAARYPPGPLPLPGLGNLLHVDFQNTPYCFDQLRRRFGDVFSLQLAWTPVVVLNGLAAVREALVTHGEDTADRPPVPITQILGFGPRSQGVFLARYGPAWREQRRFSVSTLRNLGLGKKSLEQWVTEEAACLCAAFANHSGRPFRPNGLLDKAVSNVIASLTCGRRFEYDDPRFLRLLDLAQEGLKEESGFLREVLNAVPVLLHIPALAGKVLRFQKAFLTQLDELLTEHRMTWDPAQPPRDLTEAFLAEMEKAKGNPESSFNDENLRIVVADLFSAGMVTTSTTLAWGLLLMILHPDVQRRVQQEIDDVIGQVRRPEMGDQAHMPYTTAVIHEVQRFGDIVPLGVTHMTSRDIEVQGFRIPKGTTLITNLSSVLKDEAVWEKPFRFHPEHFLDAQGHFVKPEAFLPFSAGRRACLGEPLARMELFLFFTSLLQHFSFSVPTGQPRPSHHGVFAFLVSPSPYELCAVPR
Procedure, shortened: (§6)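 CYP enzymes as microsomal preparations from baculovirus-infected insect cells, run on the P450-Glo luminogenic substrate platform. A fall in light output indicates inhibition.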

[14] = Lipophilicity, log P of the compound; assay type: physicochemical; conditions: octanol/water
[15] = biological target: T1, CYP1A2 (Homo sapiens, UniProt P05177); experiment: Inhibition of human CYP1A2 expressed in baculovirus-infected insect cells at 10 uM using Luciferin-1A2 as substrate in presence of NADPH by P450-Glo luminescence assay relative to control; assay type: ADME; conditions: probe Luciferin-1A2; procedure, shortened: as §6
T1 sequence (P05177 whole entry): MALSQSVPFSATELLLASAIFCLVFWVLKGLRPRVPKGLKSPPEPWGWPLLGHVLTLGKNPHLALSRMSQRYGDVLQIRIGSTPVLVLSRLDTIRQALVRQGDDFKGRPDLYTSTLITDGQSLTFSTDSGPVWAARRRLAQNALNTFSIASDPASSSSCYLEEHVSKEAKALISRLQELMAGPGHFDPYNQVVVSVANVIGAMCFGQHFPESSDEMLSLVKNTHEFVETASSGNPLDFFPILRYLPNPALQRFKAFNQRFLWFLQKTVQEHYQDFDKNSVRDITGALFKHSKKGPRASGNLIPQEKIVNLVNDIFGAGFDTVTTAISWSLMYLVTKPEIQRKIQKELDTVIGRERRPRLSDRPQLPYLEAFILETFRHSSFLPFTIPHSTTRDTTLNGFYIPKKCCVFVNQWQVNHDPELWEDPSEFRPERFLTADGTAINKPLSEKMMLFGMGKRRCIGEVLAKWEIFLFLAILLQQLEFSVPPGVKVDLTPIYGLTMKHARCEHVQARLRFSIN

[16] = Cytotoxicity against human […] cells assessed as cell growth at 10 uM by Cell titer-Glo assay relative to control; assay type: cell-based; conditions: WI-38 cells, read-out: Activity; procedure, shortened: as §5
[17] = tested on: 786-0; experiment: Mitochondrial toxicity in human 786-O cells at 10 uM by mitotracker red chloromethyl-Xrosamine staining based-uptake method relative to control; assay type: cell-based; conditions: 786-0, 10 µM
Procedure, shortened: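 786-O renal carcinoma cells kept in RPMI-1640 with 2 mM glutamine, 10% v/v FCS, streptomycin 100 µg/ml and penicillin G 100 U/ml. Mitochondrial toxicity monitored by MitoTracker Red CMXRos uptake with high-content imaging.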

[18] = biological target: CYP2C19 (Homo sapiens, UniProt P33261); experiment: Inhibition of human CYP2C19 expressed in baculovirus-infected insect cells at 10 uM using Luciferin-H EGE as substrate in presence of NADPH by P450-Glo luminescence assay relative to control; assay type: ADME; conditions: probe Luciferin-H EGE; procedure, shortened: as §6
Chain of CYP2C19 (P33261 whole entry): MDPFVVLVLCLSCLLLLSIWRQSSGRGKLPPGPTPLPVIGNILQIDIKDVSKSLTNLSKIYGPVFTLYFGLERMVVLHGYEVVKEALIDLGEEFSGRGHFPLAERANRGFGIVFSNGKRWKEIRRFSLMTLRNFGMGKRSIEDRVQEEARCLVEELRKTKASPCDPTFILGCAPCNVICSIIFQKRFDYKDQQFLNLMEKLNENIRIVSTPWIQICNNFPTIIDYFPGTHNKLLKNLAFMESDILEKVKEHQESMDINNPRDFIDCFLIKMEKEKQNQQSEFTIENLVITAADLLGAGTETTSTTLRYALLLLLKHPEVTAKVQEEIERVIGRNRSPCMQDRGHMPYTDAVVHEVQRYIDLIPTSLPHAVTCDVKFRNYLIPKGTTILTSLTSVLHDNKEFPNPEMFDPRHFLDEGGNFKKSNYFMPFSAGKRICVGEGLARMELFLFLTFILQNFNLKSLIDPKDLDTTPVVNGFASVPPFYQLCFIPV

[19] = tested on: Leishmania infantum; experiment: Anti-parasitic activity against Leishmania infantum amastigotes infected in human THP1 cells after 5 days by Giemsa staining based assay; assay type: functional, cell-based; conditions: THP-1, 120 h; procedure, shortened: as §3
[20] = Selectivity index, ratio of CC50 for human THP1 cells to EC50 for anti-parasitic activity against Leishmania infantum amastigotes infected in human THP1 cells; assay type: toxicity, cell-based; conditions: THP-1 cells, read-out: Ratio CC50/EC50; procedure, shortened: as §2
[21] = tested on: Trypanosoma brucei; experiment: Anti-parasitic activity against Trypanosoma brucei 427; assay type: functional
[22] = biological target: T2, Cytochrome P450 1A2 (Homo sapiens, UniProt P05177); experiment: Inhibition of human CYP1A2 expressed in baculovirus-infected insect cells using Luciferin-1A2 as substrate in presence of NADPH by P450-Glo luminescence assay; assay type: ADME; procedure, shortened: as §6
T2 sequence (P05177 whole entry): T1 sequence (P05177 whole entry)

[23] = Cytotoxicity against human A549 cells assessed as cell growth by Cell titer-Glo assay; assay type: cell-based; procedure, shortened: as §5
[24] = biological target: Cytochrome P450 2D6 (Homo sapiens, UniProt P10635); experiment: Inhibition of human CYP2D6 expressed in baculovirus-infected insect cells using Luciferin-ME EGE as substrate in presence of NADPH by P450-Glo luminescence assay; assay type: ADME; procedure, shortened: as §6
Chain of Cytochrome P450 2D6 (P10635 whole entry): as the sequence (P10635 whole entry) above

[25] = biological target: Cytochrome P450 2C19 (Homo sapiens, UniProt P33261); experiment: Inhibition of human CYP2C19 expressed in baculovirus-infected insect cells using Luciferin-H EGE as substrate in presence of NADPH by P450-Glo luminescence assay; assay type: ADME; procedure, shortened: as §6
Chain of Cytochrome P450 2C19 (P33261 whole entry): as the sequence (P33261 whole entry) above

| Compound | CC50 [1] [µM] | inhibition at 10 µM [2] [%] | inhibition at 10 µM [3] [%] | selectivity ratio [4] | inhibition at 10 µM [5] [%] | inhibition at 50 µM [6] [%] | inhibition at 1 h, 10 µM [7] [%] | inhibition at 10 µM [8] [%] | EC50 [9] [µM] | viability at 10 µM [10] [%] | EC50 [11] [µM] | inhibition at 10 µM [12] [%] | inhibition at 10 µM [13] [%] | logP [14] | inhibition at 10 µM [15] [%] | viability at 10 µM [16] [%] | Activity [17] [%] | inhibition at 10 µM [18] [%] | EC50 [19] [µM] | selectivity ratio [20] | also measured |
| --- | --- | --- | --- | --- | --- | --- | --- | --- | --- | --- | --- | --- | --- | --- | --- | --- | --- | --- | --- | --- | --- |
| COc1cccc(/C=C/C(=O)c2ccc(OC)cc2O)c1 | > 25 | -8.3 | 74 | ≥ 7 | 13.6 | 21 | -10.6 | 47.4 | 3.4 | 110 | < 10 | 100 | 58 | 3.86 | 75.4 | 63 | -2.9 | 63.5 |  |  |  |
| COc1ccc(C(=O)/C=C/c2cc(OC)c(OC)c(OC)c2)c(O)c1 | > 100 | -10 | 60 |  | 34.7 | 71 | -23.6 | 57.6 |  | 127 | < 10 |  | 65.1 | 3.49 | 1.2 | 78.1 | 1.1 | 67.5 | 30.6 | > 1.6 |  |
| COc1ccc(C(=O)/C=C/c2ccc(OC)c(OC)c2)c(O)c1 | > 100 | 2.4 | 48 |  | 3.5 | 10 | -10.4 | 10.7 |  | 98.8 | < 10 | 10 | 92.7 | 3.53 | 36.2 | 128 | -5.8 | 50 |  |  |  |
| COc1ccc(O)c(C(=O)/C=C/c2cc(OC)c(OC)c(OC)c2)c1 | > 25 | -3.1 | 1 | ≥ 6 | 9.5 | 43 | -8.1 | 60.9 | 4.4 | 108 |  | 100 | 88.3 | 3.47 | 13.3 | 73.9 | -6.4 | 84.6 | 42.4 | > 1 |  |
| COc1ccc(O)c(C(=O)/C=C/c2c(OC)cccc2OC)c1 | > 25 | 15.3 | 52 | ≥ 12 | -7.1 |  | 104 | 36.9 | 2.1 | 103 | < 10 | 86 | 11.7 | 3.52 | 41.7 | 14.6 | 14.6 | 61.1 |  |  |  |
| COc1cc(O)c(C(=O)/C=C/c2cc(OC)c(OC)c(OC)c2)cc1OC | > 25 | 18.7 | 0 | ≥ 3 | 7.1 | 88 | -4.2 | 27 | 7.4 | 115 |  | 91 | -24.9 | 3.5 | -3.1 | 88.5 | 10 | 75.7 | 22.2 | > 2 |  |
| COc1cc(O)c(C(=O)/C=C/c2ccccc2)c(OC)c1 [FLAVOKAWAIN B] |  |  |  |  |  |  |  |  |  |  |  |  |  | 3.9 |  |  |  |  |  |  | EC50 [21]: 6.2 µM |
| N=C(N)c1ccc(OCCCCCOc2ccc(C(=N)N)cc2)cc1 [PENTAMIDINE] |  |  |  |  |  |  |  |  | 0.00155 |  |  |  |  |  |  |  |  |  |  |  | IC50 [22]: > 100 µM; GI50 [23]: > 100 µM; IC50 [24]: 24.8 µM; IC50 [25]: > 100 µM |
